Only some compounds are listed: those with a hit (about 1.1% of all), similar ones and a draw of the others.
SR-BI HDL uptake: blocks mouse SR-BI lipid uptake from DiI-HDL | Q61009 | ldlA[mSR-BI] CHO cells, DiI-HDL uptake fluorescence, 3 h | inhibition, % at 12.5 µM | 320,000 tested, 0.96% active | AID 488896;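 active = mean replicate inhibition of at least 70% and a set share of replicates each scoring 70 or more; inconclusive = meets just one of the two criteria; inactive = fails both criteria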;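 also: 0% = median of neutral control wells and 100% = median of positive control wells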
SR-BI DiI-HDL act: activators of SR-BI mediated HDL lipid uptake | activation, % at 12.5 µM | CHO ldlA[mSR-BI] cells, DiI-HDL uptake fluorescence, 3 h; 100 = double the neutral-control signal | AID 504775 | 320,000 tested, 0.096% active;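 active = mean replicate activation of at least 60% and every replicate at or above 60%; inconclusive = mean or all-replicate condition met, but not both; inactive = mean below 60% and not all replicates reaching 60%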;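 also: 0% = median plate neutral-control signal and 100% = twice that signal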
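Material – SR-BI-overexpressing, LDLR-lacking CHO cells · Medium – BSA-supplemented, HEPES-buffered Ham's F12, pH 7.4 · Doses – single concentration · Times – compound with DiI-HDL co-incubation, 3 h at 37 °C · Measured by – bottom-read fluorescence, 550/595 nm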
CDK5 inh: inhibitors of human CDK5/p35 kinase; AID 488839; Q00535+Q15078; Recombinant CDK5/p35, ADP-Glo luminescence, 60 min; 330,000 tested, 0.01% active; inhibition, % at 10 µM;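 active = highest replicate inhibition of at least 50% and at least 75% of replicates reaching 50%; inconclusive = only one of the two criteria met; inactive = both criteria failed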;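 also: plate controls were DMSO neutral control for no effect and GW8510 at 10 µM for full effect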
GSK3 alpha inh: blocks human GSK-3 alpha kinase. ADP-Glo luminescence, 60 min. AID 2650. inhibition, % at 10 µM. 320,000 tested, 0.1% active;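 active = more than half of replicates show inhibition above 20%; inconclusive = some but at most half of replicates above 20% inhibition; inactive = no replicate shows inhibition above 20%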;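 also: GST-tagged GSK-3 alpha with peptide substrate and 25 µM ATP; 0% = DMSO neutral wells and 100% = GW8510 positive control wells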
Target sequence (P49840 whole entry, looked up): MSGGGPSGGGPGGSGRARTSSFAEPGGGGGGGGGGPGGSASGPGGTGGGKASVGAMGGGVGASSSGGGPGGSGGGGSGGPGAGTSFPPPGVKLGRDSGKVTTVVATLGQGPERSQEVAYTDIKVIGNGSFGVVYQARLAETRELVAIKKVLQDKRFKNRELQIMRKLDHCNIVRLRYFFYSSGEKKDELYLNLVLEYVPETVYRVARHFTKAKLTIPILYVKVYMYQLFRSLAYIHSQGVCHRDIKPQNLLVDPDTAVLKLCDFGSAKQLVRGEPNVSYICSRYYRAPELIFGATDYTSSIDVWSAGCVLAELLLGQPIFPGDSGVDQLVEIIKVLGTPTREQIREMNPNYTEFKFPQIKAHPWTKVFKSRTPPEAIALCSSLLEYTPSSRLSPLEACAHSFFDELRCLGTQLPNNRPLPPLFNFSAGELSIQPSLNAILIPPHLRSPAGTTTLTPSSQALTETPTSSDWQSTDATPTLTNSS
GSK3B inh: human GSK3beta kinase inhibition | GST-GSK3beta kinase, ADP-Glo luminescence, 60 min; hits give low values | activity score (negative = inhibition), % at 10 µM | 300,000 tested, 0.038% active | AID 2097;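 active = more than half of replicate wells score below -50%, meaning over 50% inhibition versus plate controls; inconclusive = some replicates but at most half score below -50%; inactive = no replicate scores below -50%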;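 also: 0% = median DMSO wells and -100% = median GW8510 positive control wells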
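Test system: GST-tagged human GSK3beta kinase, cell-free; evaluation: activity score scaled between in-plate DMSO and GW8510 controls; measured by: ADP-Glo luminescence; incubation: 60 min reaction, RT; benchmarks: DMSO and 20 µM GW8510; reagent: peptide substrate plus 25 µM ATP (final); medium: Tris/MgCl2 kinase buffer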
Active calls of the source: *; ? = inconclusive; / = not tested or not shown.

SMILES	SR-BI HDL uptake	SR-BI DiI-HDL act	CDK5 inh	GSK3 alpha inh	GSK3B inh
C=C(CN(C)C)C(=O)c1cc(C)ccc1C	81*	-81	3	/	/
Cc1cc(CNC(=O)Cn2nc(C)c([N+](=O)[O-])c2C)c2ccccc2n1	-6	6	0	0	0
COc1cc(NC(=O)c2ccccc2[N+](=O)[O-])ccc1NC(=O)c1cc2ccccc2o1	77*	-77	0	-2	2
Cc1nc(NC(=O)CC(C)C)sc1-c1csc(Nc2ccc(Cl)cc2Cl)n1	59	-59	-2	/	3
COc1ccc(OC)c(Nc2nc(-c3cccs3)cs2)c1	92*	-92	2	-5	0
CC(C)(C)NS(=O)(=O)c1ccc(NC(=S)NC(=O)C2CC2)cc1	-3	3	1	6	-2
CC12CCC(C(=O)N(CSC(=S)N/N=C\c3ccccc3O)C1=O)C2(C)C (configuration not stated)	104*	-104	0	0	4
COc1cc(/C=N/NC(=O)c2cncc(Br)c2)cc([N+](=O)[O-])c1O	120*	-120	1	0	-1
Cc1ccc(S(=O)(=O)/N=C(\Nc2cc(C)on2)c2ccc(Cl)cc2)cc1	21	-21	-2	-3	0
CCN(CC)C(=O)Cn1cc(C(=O)C(=O)NCCc2c[nH]c3ccccc23)c2ccccc21	34	-34	0	3	1
COc1ccc2c(c1)C1NC(=S)N[C@@](C)(O2)C1C(=O)Nc1ccccc1 (some centres not stated)	10	-10	3	0	0
COc1cc(NC(=O)c2ccc(OCc3c(C)noc3C)c(OC)c2)cc(OC)c1	86*	-86	0	-4	/
O=C(NN=Cc1c(O)ccc2ccccc12)c1ccncc1	97*	-97	1	/	/
Cc1nn(-c2ccccc2)c(N2CCCC2)c1/C=N/NC(=O)c1ccccc1O	55	-55	-1	-2	-3
CC1(O)CC(c2ccc(Cl)cc2)=NN1C(=O)c1ccc([N+](=O)[O-])cc1 (configuration not stated)	89*	-89	2	0	-3
CCOc1cc(/C=C/C(=O)OCC(=O)NCC2CCCO2)cc(Cl)c1OC (configuration not stated)	23	-23	-1	-3	/
COc1cccc(NC(=O)c2ccc(NC(=O)C(C)(C)C)cc2)c1	51	-51	0	0	-2
CCCNC(=O)C(CC)NC(=O)c1ccc(C#N)cc1 (configuration not stated)	-62	62*	-3	2	/
COc1ccc(Nc2cc(C)nc(N)n2)cc1	2	-2	0	-2	0
COC(=O)c1cccc(NC(=O)Nc2ccccc2OC)c1	81*	-81	1	/	-2
COc1ccc(Br)cc1S(=O)(=O)n1nc(C)cc1C	40	-40	1	-1	3
Nc1nonc1-n1nnc(C(=O)N/N=C/c2ccc(OCc3ccc(F)cc3)cc2)c1COc1ccccc1	51	-51	0	-1	0
COc1ccc(C(=O)Nc2ccc(N3CCCCC3)cc2)cc1Br	62	-62	1	-2	-1
CCn1cc(C(C)NC(=O)Nc2ccc3c(c2)OCO3)c(C)n1 (configuration not stated)	-4	4	1	-2	2
Cc1ccc(NC(=O)c2cc(NC(=O)c3ccco3)ccc2N2CCCCC2)cc1	73*	-73	1	9	-1
SMILES	SR-BI HDL uptake	SR-BI DiI-HDL act	CDK5 inh	GSK3 alpha inh	GSK3B inh
COc1ccc(N2C(=O)CC(Sc3nccc(C)n3)C2=O)cc1 (configuration not stated)	4	-4	0	-1	/
COc1ccc2c(c1)C(=O)N1[C@H]3c4cc(Cl)ccc4OC[C@@H]3[C@H](c3ccccc3)[C@]1(C)C(=O)N2	4	-4	-1	-4	/
O=C(N/N=C/c1cc(Br)ccc1OC(=O)c1ccc(Br)cc1)c1ccncc1	96*	-96	-3	-3	2
Cc1ccc(Cn2ccsc2=NC(=O)COC(=O)c2ccc(NC(=O)CC#N)cc2)cc1	77*	-77	0	-3	-3
O=Cc1c(Sc2ccccn2)nc2ccccn2c1=O	77*	-77	1	3	4
COc1ccc(/C=N/Nc2nc(C)cc(-c3ccccc3)n2)c(OC)c1	74*	-74	2	0	0
CC(=O)Nc1ccc(NC(=O)Nc2ccc3c(c2)N(C)C(=O)CS3)cc1	1	-1	0	/	3
CCOc1cc(C(=O)Oc2cc(C)[nH]c(=O)c2[N+](=O)[O-])cc(OCC)c1OCC	-16	16	0	-4	4
O=C(CSc1nnc(NC2CC2)s1)c1ccc[nH]1	22	-22	-3	-4	/
CC1(C)Cc2nc3sc4c(NCCO)ncnc4c3cc2CS1	79*	-79	2	1	2
COCCCNc1nc(N)c([N+](=O)[O-])c(N2CCCCCC2)n1	8	-8	1	54*	0
COc1ccc(-c2ncncc2-c2ccc(OC)c(OC)c2)c(O)c1	31	-31	3	52*	3
N#Cc1cnc2nc(SCc3ccccc3)nn2c1	-10	10	-1	0	4
Cc1ccccc1C(=O)Nc1cccc(C(=O)N/N=C/c2ccccn2)c1	24	-24	0	16	0
CCC(CO)Oc1cc(NC(=O)c2ccc([N+](=O)[O-])cc2)c2ncn(C(C)C)c2c1 (configuration not stated)	45	-45	-1	-1	/
Cc1nn(-c2ccccc2)nc1C(=O)c1c(C)[nH]n(-c2ccccc2)c1=O	-21	21	0	-6	2
CCOc1ccccc1NC(=O)Cn1nnc(C(=O)NCCc2ccc(OCC)c(OCC)c2)c1N	85*	-85	/	-4	-3
COc1cccc(-c2c(-c3cc(OC)cc(OC)c3)n(C)c3ccc(-c4ccc(OC)nc4)cc23)c1	25	-25	0	-4	/
CCCc1cc(C(=O)OC)c2ccccc2n1	-77	77*	0	/	-5
CCN(CC)S(=O)(=O)c1ccc2oc(C(=O)Nc3ccc(OC)cc3OC)c(C)c2c1	77*	-77	0	1	/
CC1(C)OC(c2ccccc2)=C/C(=C/C=N/NC(=O)c2ccncc2)O1	90*	-90	2	1	-8
O=C(NNC(=O)c1cc(-c2ccncc2)nc2ccccc12)c1ccccc1O	94*	-94	-1	0	-7
COc1ccccc1NS(=O)(=O)c1ccc(O)c(C(=O)OCC(=O)N2c3ccccc3CC2C)c1 (configuration not stated)	/	/	-1	/	1
COc1ccc([C@H]2CC(=O)C=C(/C=C/c3ccc(C(F)(F)F)cc3)C2)cc1	0	0	-1	-1	/

Screening results: PubChem BioAssay, Broad Institute
